≈ marks a conversion by molar mass, not a printed value.
Legend:
Vero = assay: Cytotoxicity against african green monkey Vero cells; type: cell-based; conditions: Chlorocebus sabaeus
Outline: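 Vero cells (ATCC CCL-81) tested in the CellTiter 96 aqueous nonradioactive cell proliferation assay. Maximum (100%) cytotoxicity set by lysing cells with sodium dodecyl sulfate. IC50 defined as the reciprocal dilution giving 50% inhibition of the Vero cells.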

[1] = Selectivity index, ratio of IC50 for african green monkey Vero cells to MIC for Mycobacterium tuberculosis H37Rv; type: functional
Outline: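 Calculated as Vero IC50 (CellTiter 96 aqueous assay, ATCC CCL-81 cells) divided by the H37Rv MIC (microplate Alamar Blue, ≥90% inhibition relative to untreated cultures).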

[2] = tested on: Mycobacterium tuberculosis; assay: Antitubercular activity against Mycobacterium tuberculosis H37Rv by microplate alamar blue assay; type: functional
Outline: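 M. tuberculosis H37Rv (ATCC 27294) tested in the microplate Alamar Blue assay with fluorescence read-out. MIC taken as the lowest drug concentration giving ≥90% inhibition relative to untreated cultures.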

## C=C(C)[C@@H]1CC[C@]2(C)CC[C@]3(C)[C@H](CC[C@@H]4[C@@]5(C)CC[C@@H](O)C(C)(C)[C@@H]5CC[C@]43C)[C@@H]12
Vero
  IC50: 127 µg/mL (≈ 298 µM)
[1]
  Ratio: 10.4
[2]
  MIC: 13.4 µg/mL (≈ 31.4 µM)

## CO[C@H]1/C=C/O[C@@]2(C)Oc3c(C)c(O)c4c(O)c(c(/C=N/N5CCN(C)CC5)c(O)c4c3C2=O)NC(=O)/C(C)=C\C=C\[C@H](C)[C@H](O)[C@@H](C)[C@@H](O)[C@@H](C)[C@H](OC(C)=O)[C@@H]1C [RIFAMPIN]
[2]
  MIC: 0.06 µg/mL (≈ 0.0729 µM)

## CCCCCCCCCCCC(=O)O[C@H]1CC[C@]23C[C@]24CC[C@]2(C)[C@@H]([C@H](C)C/C=C/C(C)(C)O)CC[C@@]2(C)[C@@H]4CC[C@H]3C1(C)C
[2]
  MIC: > 128 µg/mL

## O=c1c(O[C@@H]2O[C@H](CO)[C@@H](O)[C@H](O)[C@H]2O)c(-c2ccc(O)cc2)oc2cc(O)cc(O)c12 [ASTRAGALIN]
[2]
  MIC: > 128 µg/mL

## C=C[C@@]1(C)C=C2CC[C@@H]3[C@@](C)(CCC(=O)[C@@]3(C)CO)[C@H]2C[C@H]1O [LECHERONOL B]
[2]
  MIC: 128 µg/mL (≈ 402 µM)

## CC1(C)CC[C@]2(C)CC[C@]3(C)C(=CC[C@@H]4[C@@]5(C)CC[C@@H](O)C(C)(C)[C@@H]5CC[C@]43C)[C@@H]2C1
Vero
  IC50: 127 µg/mL (≈ 298 µM)
[1]
  Ratio: 10.4
[2]
  MIC: 12.2 µg/mL (≈ 28.6 µM)

## CC1(C)CC[C@]2(C)CC[C@]3(C)C(=CC[C@@H]4[C@@]5(C)CC[C@H](O)C(C)(C)[C@@H]5CC[C@]43C)[C@@H]2C1 [beta-AMYRIN]
[2]
  MIC: 64 µg/mL (≈ 150 µM)

## O=C(c1c(O)cc(O)cc1O)[C@H](O)[C@H](O)c1cc(O)c(O)c(O)c1
[2]
  MIC: > 128 µg/mL

## C=C[C@@]1(C)C=C2CC[C@H]3C(C)(C)C(=O)C[C@@H](O)[C@@]3(C)[C@H]2C[C@H]1O [LECHERONOL A]
Vero
  IC50: 105 µg/mL (≈ 329 µM)
[1]
  Ratio: 26.2
[2]
  MIC: 4 µg/mL (≈ 12.6 µM)

## C=C(C)[C@@H]1CC[C@]2(C)CC[C@]3(C)[C@H](CC[C@@H]4[C@@]5(C)CC[C@H](O)C(C)(C)[C@@H]5CC[C@]43C)[C@@H]12 [LUPEOL]
[2]
  MIC: > 128 µg/mL

## CC(C)CCC[C@@H](C)[C@H]1CC[C@@]2(C)[C@@H]3CC[C@H]4C(C)(C)[C@@H](O)CC[C@@]45C[C@@]35CC[C@]12C [CYCLOARTANOL]
Vero
  IC50: 102 µg/mL (≈ 239 µM)
[1]
  Ratio: 12.8
[2]
  MIC: 8 µg/mL (≈ 18.7 µM)

## O=c1c(O[C@@H]2O[C@H](CO)[C@@H](O)[C@H](O)[C@H]2O)c(-c2ccc(O)c(O)c2)oc2cc(O)cc(O)c12 [ISOQUERCETIN]
[2]
  MIC: 94 µg/mL (≈ 202 µM)

## C[C@@H]1CC[C@]2(C(=O)O)CC[C@]3(C)C(=CC[C@@H]4[C@@]5(C)C[C@@H](O)[C@H](O)[C@@](C)(CO)[C@@H]5CC[C@]43C)[C@@H]2C1
[2]
  MIC: > 128 µg/mL

## C[C@H]1[C@H](C)CC[C@]2(C)CC[C@]3(C)C(=CC[C@@H]4[C@@]5(C)CC[C@@H](O)C(C)(C)[C@@H]5CC[C@]43C)[C@H]12
[2]
  MIC: > 128 µg/mL

Reference: ChEMBL document CHEMBL1151170, “Mycobacterium tuberculosis growth inhibition by constituents of Sapium haematospermum” (J Nat Prod, 2004)
